Test results reported in ChEMBL document CHEMBL3616405 (J Med Chem, 2015).
One block for each compound: values may come before it.

Assays:
[1] = Clearance in Gottingen mini pig at 0.5 nmol/kg, iv; type: ADME, organism-based, Sus scrofa; details: Gottingen minipig, in vivo
Outline: (§1)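 Göttingen mini-pigs received a single i.v. or s.c. dose, sized to individual body weight. Twelve blood samples were taken up to 288 h into ice-cooled EDTA tubes, then centrifuged at 4 °C. Plasma was frozen until GLP-1 analogue was measured by ELISA or LC/MS. Cl, Vz, T1/2, Tmax, MRT and F came from noncompartmental analysis.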

[2] = Bioavailability in Gottingen mini pig at 1 nmol/kg, sc; type: ADME, organism-based, Sus scrofa; details: Gottingen minipig, in vivo; outline: as §1
[3] = Apparent volume of distribution in Gottingen mini pig at 0.5 nmol/kg, iv; type: ADME, organism-based, Sus scrofa; details: Gottingen minipig, in vivo, read-out: Vz; outline: as §1
[4] = Half life in Gottingen mini pig at 0.5 nmol/kg, iv; type: ADME, organism-based, Sus scrofa; details: Gottingen minipig, in vivo; outline: as §1
[5] = Mean residence time in Gottingen mini pig at 1 nmol/kg, sc; type: ADME, organism-based, Sus scrofa; details: Gottingen minipig, in vivo; outline: as §1
Mus musculus [6] = experiment: Antiobesity activity in sc dosed db/db mouse assessed as reduction of body weight; type: functional, organism-based
Mus musculus [7] = experiment: Antihyperglycaemic activity in sc dosed db/db mouse assessed as reduction of blood glucose level by glucose oxidase method; type: functional, organism-based
Outline: (§2)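 Male db/db mice (10–12 weeks old, blood glucose above 10 mM), group-housed, fed chow and acidified water ad libitum. Doses of 0.3–100 nmol/kg were given s.c. at 6 mL/kg in 50 mM phosphate with 0.05% Tween 80, pH 8. Tail-tip capillary blood glucose was measured by glucose oxidase at 0, 1, 2, 3, 6, 24 and 48 h. […] Values are mean ± SEM.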

Sus scrofa [8] = experiment: Mean residence time in Gottingen mini pig at 2 nmol/kg, sc; type: ADME, organism-based; details: in vivo; outline: as §1
Sus scrofa [9] = experiment: Bioavailability in Gottingen mini pig at 2 nmol/kg, sc; type: ADME, organism-based; details: in vivo; outline: as §1
Sus scrofa [10] = experiment: Tmax in Gottingen mini pig at 2 nmol/kg, sc; type: ADME, organism-based; details: in vivo; outline: as §1
Sus scrofa [11] = experiment: Clearance in Gottingen mini pig at 2 nmol/kg, iv; type: ADME, organism-based; details: in vivo; outline: as §1
Sus scrofa [12] = experiment: Apparent volume of distribution in Gottingen mini pig at 2 nmol/kg, iv; type: ADME, organism-based; details: in vivo; outline: as §1
Homo sapiens = species on record: Homo sapiens; experiment: Half life in human; type: ADME, organism-based; details: in vivo
Sus scrofa [13] = experiment: Half life in Gottingen mini pig at 2 nmol/kg, iv; type: ADME, organism-based; details: in vivo; outline: as §1
Mus musculus [14] = experiment: Antihyperglycaemic activity in sc dosed db/db mouse assessed as reduction of blood glucose level up to 48 hrs by glucose oxidase method; type: functional, organism-based; outline: as §2
[15] = molecular target: T1, Glucagon-like peptide 1 receptor (Homo sapiens, UniProt P43220); experiment: Displacement of [125I]-GLP1 from human GLP1 receptor expressed in BHK cells after 2 hrs in absence of human serum albumin; type: cell-based
T1 sequence (P43220 whole entry): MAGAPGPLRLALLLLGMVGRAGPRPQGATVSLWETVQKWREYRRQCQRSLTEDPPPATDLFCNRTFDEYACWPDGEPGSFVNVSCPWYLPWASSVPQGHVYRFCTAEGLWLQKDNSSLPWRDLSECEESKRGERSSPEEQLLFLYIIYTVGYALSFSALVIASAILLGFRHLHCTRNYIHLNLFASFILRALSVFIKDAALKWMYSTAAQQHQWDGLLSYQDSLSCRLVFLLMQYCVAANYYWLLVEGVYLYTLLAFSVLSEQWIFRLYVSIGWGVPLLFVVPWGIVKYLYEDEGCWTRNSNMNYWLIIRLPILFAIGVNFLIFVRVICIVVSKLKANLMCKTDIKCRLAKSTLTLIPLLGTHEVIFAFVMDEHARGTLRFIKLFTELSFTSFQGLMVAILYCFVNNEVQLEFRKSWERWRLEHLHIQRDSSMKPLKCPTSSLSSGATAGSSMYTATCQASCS

[16] = molecular target: T1, Glucagon-like peptide 1 receptor; experiment: Agonist activity at human GLP1 receptor expressed in BHK cells after 3 hrs by CRE firefly luciferase reporter gene assay in absence of human serum albumin; type: functional, cell-based
[17] = molecular target: T1, Glucagon-like peptide 1 receptor; experiment: Displacement of [125I]-GLP1 from human GLP1 receptor expressed in BHK cells after 2 hrs in presence of 2% human serum albumin; type: cell-based
Albumin = Albumin (Homo sapiens, UniProt P02768); experiment: Binding affinity to human serum albumin at 100 uM by analytical ultracentrifugation analysis relative to liraglutide; type: ADME; details: isolated protein
Chain of Albumin (P02768 whole entry): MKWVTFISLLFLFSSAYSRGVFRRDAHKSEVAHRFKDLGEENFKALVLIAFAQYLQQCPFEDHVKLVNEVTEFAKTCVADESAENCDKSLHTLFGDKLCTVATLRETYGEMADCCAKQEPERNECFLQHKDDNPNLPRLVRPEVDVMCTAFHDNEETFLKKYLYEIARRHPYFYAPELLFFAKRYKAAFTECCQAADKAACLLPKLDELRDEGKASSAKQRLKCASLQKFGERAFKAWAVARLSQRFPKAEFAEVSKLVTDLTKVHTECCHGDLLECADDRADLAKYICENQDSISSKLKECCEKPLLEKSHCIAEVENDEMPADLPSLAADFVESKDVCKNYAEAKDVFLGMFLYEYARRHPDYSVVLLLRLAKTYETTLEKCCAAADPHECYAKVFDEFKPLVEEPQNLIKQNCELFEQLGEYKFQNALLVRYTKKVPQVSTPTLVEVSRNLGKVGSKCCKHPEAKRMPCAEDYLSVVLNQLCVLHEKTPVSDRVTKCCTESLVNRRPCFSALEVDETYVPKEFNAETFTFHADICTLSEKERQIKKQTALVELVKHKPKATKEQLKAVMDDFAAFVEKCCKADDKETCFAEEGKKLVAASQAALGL
Outline: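 Sedimentation-velocity analytical ultracentrifugation of 100 μM analogue with 10 μM purified monomeric HSA in PBS, pH 7.4, at 20 °C and 40 000 rpm, read at 250 nm. Free fraction Φ = c_free/(c_tot − c_HSA). Three experiments were averaged, with SD.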

clearance [1]: 3.8 mL/h/kg | bioavailability [2]: 66% | Vd [3]: 0.0674 L/kg | half-life [4]: 12.4 h | MRT [5]: 23 h
Compound: CCCCCCCCCCCCCCCC(=O)N[C@@H](CCC(=O)NCCCC[C@H](NC(=O)[C@H](C)NC(=O)[C@H](C)NC(=O)[C@H](CCC(N)=O)NC(=O)CNC(=O)[C@H](CCC(=O)O)NC(=O)[C@H](CC(C)C)NC(=O)[C@H](Cc1ccc(O)cc1)NC(=O)[C@H](CO)NC(=O)[C@H](CO)NC(=O)[C@@H](NC(=O)[C@H](CC(=O)O)NC(=O)[C@H](CO)NC(=O)[C@@H](NC(=O)[C@H](Cc1ccccc1)NC(=O)[C@@H](NC(=O)CNC(=O)[C@H](CCC(=O)O)NC(=O)[C@H](C)NC(=O)[C@@H](N)Cc1cnc[nH]1)[C@@H](C)O)[C@@H](C)O)C(C)C)C(=O)N[C@@H](CCC(=O)O)C(=O)N[C@@H](Cc1ccccc1)C(=O)N[C@H](C(=O)N[C@@H](C)C(=O)N[C@@H](Cc1c[nH]c2ccccc12)C(=O)N[C@@H](CC(C)C)C(=O)N[C@H](C(=O)N[C@@H](CCCNC(=N)N)C(=O)NCC(=O)N[C@@H](CCCNC(=N)N)C(=O)NCC(=O)O)C(C)C)[C@@H](C)CC)C(=O)O [LIRAGLUTIDE]

IC50 [15]: 0.94 nM | EC50 [16]: 0.0086 nM | IC50 [17]: 20.5 nM
Compound: CC[C@H](C)[C@H](NC(=O)[C@H](Cc1ccccc1)NC(=O)[C@H](CCC(=O)O)NC(=O)[C@H](CCCCNC(=O)COCCOCCNC(=O)COCCOCCNC(=O)CC[C@H](NC(=O)CCCCCCCCCCCCCCC(=O)O)C(=O)O)NC(=O)[C@H](C)NC(=O)[C@H](C)NC(=O)[C@H](CCC(N)=O)NC(=O)CNC(=O)[C@H](CCC(=O)O)NC(=O)[C@H](CC(C)C)NC(=O)[C@H](Cc1ccc(O)cc1)NC(=O)[C@H](CO)NC(=O)[C@H](CO)NC(=O)[C@@H](NC(=O)[C@H](CC(=O)O)NC(=O)[C@H](CO)NC(=O)[C@@H](NC(=O)[C@H](Cc1ccccc1)NC(=O)[C@@H](NC(=O)CNC(=O)[C@H](CCC(=O)O)NC(=O)C(C)(C)NC(=O)[C@@H](N)Cc1c[nH]cn1)[C@@H](C)O)[C@@H](C)O)C(C)C)C(=O)N[C@@H](C)C(=O)N[C@@H](Cc1c[nH]c2ccccc12)C(=O)N[C@@H](CC(C)C)C(=O)N[C@H](C(=O)N[C@@H](CCCNC(=N)N)C(=O)NCC(=O)N[C@@H](CCCNC(=N)N)C(=O)NCC(=O)O)C(C)C

IC50 [15]: 0.04 nM | EC50 [16]: 0.0032 nM | IC50 [17]: 1.99 nM
Compound: CCCCCCCCCCCCCCCCCC(=O)N[C@@H](CCC(=O)NCCOCCOCC(=O)NCCOCCOCC(=O)NCCCC[C@H](NC(=O)[C@H](C)NC(=O)[C@H](C)NC(=O)[C@H](CCC(N)=O)NC(=O)CNC(=O)[C@H](CCC(=O)O)NC(=O)[C@H](CC(C)C)NC(=O)[C@H](Cc1ccc(O)cc1)NC(=O)[C@H](CO)NC(=O)[C@H](CO)NC(=O)[C@@H](NC(=O)[C@H](CC(=O)O)NC(=O)[C@H](CO)NC(=O)[C@@H](NC(=O)[C@H](Cc1ccccc1)NC(=O)[C@@H](NC(=O)CNC(=O)[C@H](CCC(=O)O)NC(=O)C(C)(C)NC(=O)[C@@H](N)Cc1c[nH]cn1)[C@@H](C)O)[C@@H](C)O)C(C)C)C(=O)N[C@@H](CCC(=O)O)C(=O)N[C@@H](Cc1ccccc1)C(=O)N[C@H](C(=O)N[C@@H](C)C(=O)N[C@@H](Cc1c[nH]c2ccccc12)C(=O)N[C@@H](CC(C)C)C(=O)N[C@H](C(=O)N[C@@H](CCCNC(=N)N)C(=O)NCC(=O)N[C@@H](CCCNC(=N)N)C(=O)NCC(=O)O)C(C)C)[C@@H](C)CC)C(=O)O

IC50 ([15]; bhk): 0.03 nM | EC50 ([16]; bhk): 0.0043 nM | IC50 ([17]; bhk): 0.22 nM
Compound: CCCCCCCCCCCCCCCC(=O)N[C@@H](CCC(=O)NCCOCCOCC(=O)NCCOCCOCC(=O)NCCOCCOCC(=O)NCCCC[C@H](NC(=O)[C@H](C)NC(=O)[C@H](C)NC(=O)[C@H](CCC(N)=O)NC(=O)CNC(=O)[C@H](CCC(=O)O)NC(=O)[C@H](CC(C)C)NC(=O)[C@H](Cc1ccc(O)cc1)NC(=O)[C@H](CO)NC(=O)[C@H](CO)NC(=O)[C@@H](NC(=O)[C@H](CC(=O)O)NC(=O)[C@H](CO)NC(=O)[C@@H](NC(=O)[C@H](Cc1ccccc1)NC(=O)[C@@H](NC(=O)CNC(=O)[C@H](CCC(=O)O)NC(=O)C(C)(C)NC(=O)[C@@H](N)Cc1c[nH]cn1)[C@@H](C)O)[C@@H](C)O)C(C)C)C(=O)N[C@@H](CCC(=O)O)C(=O)N[C@@H](Cc1ccccc1)C(=O)N[C@H](C(=O)N[C@@H](C)C(=O)N[C@@H](Cc1c[nH]c2ccccc12)C(=O)N[C@@H](CC(C)C)C(=O)N[C@H](C(=O)N[C@@H](CCCNC(=N)N)C(=O)NCC(=O)N[C@@H](CCCNC(=N)N)C(=O)NCC(=O)O)C(C)C)[C@@H](C)CC)C(=O)O

Second part, the compound before the results:

Compound: SEMAGLUTIDE [listing 1 of 2 here]
Activity (Mus musculus [6]): Dose-dependent effect | Activity (Mus musculus [7]): Dose-dependent effect

Compound: SEMAGLUTIDE [listing 2 of 2 here]
MRT (Sus scrofa [8]): 63.6 h | F (Sus scrofa [9]): 94% | Tmax (Sus scrofa [10]): 12 h | CL (Sus scrofa [11]): 1.6 mL/h/kg | Vz (Sus scrofa [12]): 0.1019 L/kg | t1/2 (Homo sapiens): 165 h | t1/2 (Sus scrofa [13]): 46.1 h | EC50 (Mus musculus [14]): < 2 nmol/kg

Compound: CC[C@H](C)[C@H](NC(=O)[C@H](Cc1ccccc1)NC(=O)[C@H](CCC(=O)O)NC(=O)[C@H](CCCCN)NC(=O)[C@H](C)NC(=O)[C@H](C)NC(=O)[C@H](CCC(N)=O)NC(=O)[C@H](CCCCNC(=O)COCCOCCNC(=O)COCCOCCNC(=O)CC[C@H](NC(=O)CCCCCCCCCCCCCCCCC(=O)O)C(=O)O)NC(=O)[C@H](CCC(=O)O)NC(=O)[C@H](CC(C)C)NC(=O)[C@H](Cc1ccc(O)cc1)NC(=O)[C@H](CO)NC(=O)[C@H](CO)NC(=O)[C@@H](NC(=O)[C@H](CC(=O)O)NC(=O)[C@H](CO)NC(=O)[C@@H](NC(=O)[C@H](Cc1ccccc1)NC(=O)[C@@H](NC(=O)CNC(=O)[C@H](CCC(=O)O)NC(=O)C(C)(C)NC(=O)[C@@H](N)Cc1c[nH]cn1)[C@@H](C)O)[C@@H](C)O)C(C)C)C(=O)N[C@@H](C)C(=O)N[C@@H](Cc1c[nH]c2ccccc12)C(=O)N[C@@H](CC(C)C)C(=O)N[C@H](C(=O)N[C@@H](CCCCN)C(=O)NCC(=O)N[C@@H](CCCNC(=N)N)C(=O)NCC(=O)O)C(C)C
IC50 [15]: 0.06 nM | EC50 [16]: 0.0027 nM | IC50 [17]: 17.7 nM

Compound: CC[C@H](C)[C@H](NC(=O)[C@H](Cc1ccccc1)NC(=O)[C@H](CCC(=O)O)NC(=O)[C@H](CCCCNC(=O)COCCOCCNC(=O)COCCOCCNC(=O)CC[C@H](NC(=O)CCCCCCCCCCCCCCCCC(=O)O)C(=O)O)NC(=O)[C@H](C)NC(=O)[C@H](C)NC(=O)[C@H](CCC(N)=O)NC(=O)CNC(=O)[C@H](CCC(=O)O)NC(=O)[C@H](CC(C)C)NC(=O)[C@H](Cc1ccc(O)cc1)NC(=O)[C@H](CO)NC(=O)[C@H](CO)NC(=O)[C@@H](NC(=O)[C@H](CC(=O)O)NC(=O)[C@H](CO)NC(=O)[C@@H](NC(=O)[C@H](Cc1ccccc1)NC(=O)[C@@H](NC(=O)CNC(=O)[C@H](CCC(=O)O)NC(=O)[C@H](C)NC(=O)[C@@H](N)Cc1c[nH]cn1)[C@@H](C)O)[C@@H](C)O)C(C)C)C(=O)N[C@@H](C)C(=O)N[C@@H](Cc1c[nH]c2ccccc12)C(=O)N[C@@H](CC(C)C)C(=O)N[C@H](C(=O)N[C@@H](CCCNC(=N)N)C(=O)NCC(=O)N[C@@H](CCCNC(=N)N)C(=O)NCC(=O)O)C(C)C
Activity (Albumin): Not Active
